Each structure is given as a SMILES string. Activity calls are given as the source filed them. The rule behind the calls is not given here.

The subject of series [1] is N2a. Put plainly: Effect on cellular prion protein level in mouse N2A cells up to 10 uM incubated for 5 days by Western blot method. It counts as functional, cell-based. In short, it runs like this: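 Non-infected N2a cells were treated at 0.1, 1 and 10 μM for 5 days. Lysates (50 µg protein, no PK digestion) were immunoblotted with anti-PrP Fab W226. PrPC was normalized to actin, with untreated controls set to 100%. Done in triplicate.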

A short description of series [2]: Cytotoxicity against mouse ScN2a cells assessed as cell viability at 0.1 uM after 5 days by MTT assay relative to control. It is filed as cell-based. To be noted: read-out: Activity. A digest of the protocol:
(§1)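 ScN2a cells were seeded in MEM at 2.5×10^4 cells/mL and allowed to settle for 2 h. Compounds (DMSO stock, diluted in EtOH then medium) were added at 0.1, 1 and 10 μM for 5 days at 37 °C under 5% CO2. MTT (5 mg/mL) was applied for 3 h and solubilized with DMSO/2-propanol. Plates were read at 570/690 nm. Viability is given as % of untreated control, mean ± SD of three independent experiments.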

Series [3] in a line: Cytotoxicity against mouse ScN2a cells assessed as cell viability at 1 uM after 5 days by MTT assay relative to control. It counts as cell-based. The settings on record: read-out: Activity. A digest of the protocol:
as §1

The nature of series [4]: Cytotoxicity against mouse ScN2a cells assessed as cell viability at 10 uM after 5 days by MTT assay relative to control. To be noted: read-out: Activity. It counts as cell-based. A digest of the protocol: as §1
The species entered for series [5] is Mus musculus. In words: Antiprion activity against mouse prion protein RML infected mouse ScN2a cells assessed as proteinase K-resistant PrPSc level at 1 uM incubated for 5 days followed by proteinase K digestion by Western blot method relative to control. In short, it runs like this:
(§2)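 RML-infected ScN2a cells were treated with 0.1, 1 and 10 μM for 5 days, with DMSO ≤0.1% final. Lysates (500 μg protein) were digested with 10 μg PK for 1 h at 37 °C, stopped with 2 mM PMSF and ultracentrifuged. Pellets were run on SDS-PAGE and immunoblotted with anti-PrP Fab W226, with ECL detection. Densitometry gave PK-resistant PrPSc over total PrP, with untreated set to 100%. Three independent experiments.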

Series [6] is filed under the species Mus musculus. In words: Antiprion activity against mouse prion protein RML infected mouse ScN2a cells assessed as proteinase K-resistant PrPSc level at 0.1 uM incubated for 5 days followed by proteinase K digestion by Western blot method relative to control. In short, it runs like this: as §2
For series [7], the species on record is Mus musculus. Put plainly: Antiprion activity against mouse prion protein RML infected mouse ScN2a cells assessed as proteinase K-resistant PrPSc level at 10 uM incubated for 5 days followed by proteinase K digestion by Western blot method relative to control. A digest of the protocol:
as §2

The species entered for series [8] is Mus musculus. In words: Binding affinity to PrPSc aggregates in mouse prion protein RML infected mouse ScN2a cells incubated for 8 mins followed by proteinase K digestion using FITC filter by fluorescence confocal microscopic method. In short, it runs like this:
(§3)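 N2a or ScN2a cells were grown on coverslips for 24 h, then fixed and permeabilized (4% formaldehyde/0.1% Triton X-100, 1 h, RT) and denatured with 6 M GdnHCl for 10 min. Where PK was used: 20 µg/mL for 15 min at 37 °C, stopped with PMSF. After NGS blocking, cells were stained with compound at 0.025% in 80% EtOH for 8 min at RT. Imaging was by confocal microscopy with a FITC filter.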

The nature of series [9]: Cytotoxicity against mouse ScN2a cells assessed as growth inhibition at 1 uM after 5 days by MTT assay relative to control. It is filed as cell-based. To be noted: read-out: GI. In short, it runs like this:
as §1

Series [10] is filed under the species Mus musculus. Put plainly: Binding affinity to proteinase K sensitive cellular prion protein in mouse N2A cells incubated for 8 mins by fluorescence confocal microscopic method. It counts as cell-based. In short, it runs like this:
as §3

Series [11] in a line: Antiprion activity against mouse prion protein RML infected mouse ScGT1 cells assessed as reduction in proteinase K-resistant PrPSc level incubated for 7 days followed by proteinase K digestion by ELISA. To be noted: ScGT1, 168 h.
A short description of series [12]: Antiprion activity against mouse prion protein RML infected mouse ScN2a cells assessed as reduction in proteinase K-resistant PrPSc level incubated for 5 days followed by proteinase K digestion by Western blot method. The settings on record: 120 h. A digest of the protocol:
as §2

For the compound `C1=CC2=NC(N/N=C/c3ccnc4ccccc34)=C3NC=CN3C2C=C1` (stereo not drawn), the result in series [1] was inactive. Further, the viability at 120 h, 0.1 µM in series [2] is 94.4%. Further, the viability at 120 h, 1 µM in [3] stood at 98.5%. Further, the viability at 120 h, 10 µM in series [4] worked out at 83.2%. Besides, the Activity in series [5] is 131%; in series [6], 178%; in [7], 30%.

Consider `C1=CC2=NC(N/N=C/c3ccnc4ccccc34)=C3CC=CN3C2C=C1` (stereo not drawn), for which the result in [1] was inactive. Also, the viability at 120 h, 0.1 µM in [2] was 92.3%. Also, the viability at 120 h, 1 µM in series [3] was 88.3%. Moreover, the viability at 120 h, 10 µM in series [4] is 87%. The results for the Activity in [5], in series [6] and in [7] were 78%, 90% and 27%, respectively.

Consider `Cc1ccc2c(c1)sc(-c1ccc(N(C)C)cc1)[n+]2C`, for which the outcome in series [8] was Active.

On to `COc1ccc2c(C)cc(N/N=C/c3ccnc4ccccc34)nc2c1`, for which, in [1], the outcome was inactive. The viability at 120 h, 0.1 µM in series [2] is 93.9%. Moreover, in series [3], the viability at 120 h, 1 µM came out at 84.8%. For the same compound, the viability at 120 h, 10 µM in series [4] amounted to 83.8%. In addition, the Activity stood at 77% in [5], 88% in series [6] and 13% in [7].

Take `C(=C\c1cccs1)/NNc1nc2ccccc2n2cccc12`: in series [1], the result was inactive. In addition, in series [2], the viability at 120 h, 0.1 µM was 78.9%. The viability at 120 h, 1 µM in [3] turned out to be 81.9%. Further, the viability at 120 h, 10 µM in series [4] was determined as 80.7%. In addition, the Activity turned out to be 79% in series [5], 88% in series [6] and 72% in [7].

On to `CC1=CC2=NC(N/N=C/c3ccnc4ccccc34)=C3CC=CN3C2C=C1C` (stereo not drawn), for which the result in series [1] was inactive. In series [2], the viability at 120 h, 0.1 µM was found to be 96.7%. For the same compound, the viability at 120 h, 1 µM in [3] worked out at 98.6%. The viability at 120 h, 10 µM in [4] was 86.5%. In addition, the results for the Activity in series [5], in series [6] and in [7] were 100%, 137% and 29%, respectively.

Turning to `COC(=O)C1=CC2=NC(N/N=C/c3ccc4ccccc4n3)=C3CC=CN3C2C=C1` (stereo not drawn), the viability at 120 h, 0.1 µM in series [2] worked out at 92.6%. Moreover, in series [9], the inhibition at 120 h, 1 µM was > 20%. Besides, in [3], the viability at 120 h, 1 µM was 88.2%. For the same compound, in series [4], the viability at 120 h, 10 µM turned out to be 45.4%.

Regarding `FC1=CC2=NC(N/N=C/c3ccnc4ccccc34)=C3NC=CN3C2C=C1` (stereo not drawn), the result in [1] was inactive. For the same compound, the viability at 120 h, 0.1 µM in series [2] came to 87.7%. Also, the viability at 120 h, 1 µM in [3] came out at 92.6%. Besides, the viability at 120 h, 10 µM in [4] was 72.9%. In addition, the values for the Activity in series [5], in series [6] and in series [7] were 34%, 76% and 31%, respectively.

As for `c1ccc2c(NCCCCCCCCNc3c4c(nc5ccccc35)CCCC4)c3c(nc2c1)CCCC3`, the inhibition at 120 h, 1 µM in series [9] was > 20%. In addition, the viability at 120 h, 1 µM in [3] was found to be 0.7%.

Consider `C1=CC2C(=NC(N/N=C/c3ccnc4ccccc34)=C3CC=CN32)N=C1` (stereo not drawn), for which the outcome in series [1] was inactive. Also, the viability at 120 h, 0.1 µM in series [2] is 104%. The viability at 120 h, 1 µM in series [3] is 98.6%. In series [4], the viability at 120 h, 10 µM stood at 75.6%. The Activity is 144% in series [5], 128% in series [6] and 83% in [7].

`COC(=O)C1=CC2=NC(N/N=C/c3ccnc4ccccc34)=C3CC=CN3C2C=C1` (stereo not drawn): in series [1], the result was inactive. The viability at 120 h, 0.1 µM in [2] is 72.6%. In series [3], the viability at 120 h, 1 µM was determined as 89.3%. Besides, the viability at 120 h, 10 µM in series [4] came out at 67.1%. Moreover, the Activity in series [5] was 131%; in series [6], 104%; in series [7], 30%.

Take `CN(CCCCNc1c2c(nc3ccccc13)CCCC2)CCCNc1c2c(nc3ccccc13)CCCC2`: the inhibition at 120 h, 1 µM in [9] was > 20%. The viability at 120 h, 1 µM in series [3] worked out at 76.9%.

Turning to `C(=C\c1ccco1)/NNc1nc2ccccc2n2cccc12`, the result in series [1] was inactive. In addition, the viability at 120 h, 0.1 µM in [2] turned out to be 96.8%. Besides, the viability at 120 h, 1 µM in series [3] was 88.5%. In addition, the viability at 120 h, 10 µM in [4] came to 71.4%. Besides, the Activity turned out to be 86% in [5], 105% in series [6] and 35% in series [7].

For `COC1=CC2=NC(N/N=C/c3ccnc4ccccc34)=C3CC=CN3C2C=C1` (stereo not drawn), the outcome in series [10] and in series [1] was inactive. The IC50 in [11] was 1600 nM. Further, the viability at 120 h, 0.1 µM in series [2] was 107%. Moreover, the viability at 120 h, 1 µM in series [3] came out at 96.3%. Further, the viability at 120 h, 10 µM in series [4] turned out to be 83.3%. Besides, the Activity is 35% in series [5], 76% in [6] and 9% in series [7]. In addition, the result in series [8] was Active.

As for `COc1ccc(-c2csc(Nc3ccccc3)n2)cc1OC`, the EC50 in series [12] (read-out: EC50) was 8200 nM; in series [12] (read-out: pEC50 (converted)), 8130 nM.

As to `O=C(Nc1nc(-c2ccc(-c3ccncc3)cc2)cs1)C1CC1`, the EC50 in series [12] (read-out: EC50) was 173 nM; in series [12] (read-out: pEC50 (converted)), 174 nM.

With `Cc1ccc(Nc2nc(-c3ccc(-c4ccccn4)s3)cs2)nc1`, the EC50 in series [12] (read-out: EC50) and in series [12] (read-out: pEC50 (converted)) was 1230 nM throughout.

For `COc1ccc(Nc2nc(-c3cc(-c4ccccc4)no3)cs2)nc1`, the EC50 was 230 nM in series [12] (read-out: EC50) and 229 nM in series [12] (read-out: pEC50 (converted)).

In the case of `CN(C)c1cccc(Nc2nc(-c3ccc(-c4ccccc4)cc3)cs2)n1`, the EC50 in series [12] (read-out: EC50) was 699 nM; in [12] (read-out: pEC50 (converted)) it was 692 nM.

`Cc1ccc(Nc2nc(-c3ccncc3)cs2)nc1`: the EC50 in [12] (read-out: EC50) is 1570 nM; in series [12] (read-out: pEC50 (converted)) it was 1580 nM.

As to `c1ccc(-c2cc(-c3csc(Nc4ccncc4)n3)on2)cc1`, the EC50 in series [12] (read-out: EC50) is 4420 nM; in series [12] (read-out: pEC50 (converted)), 4470 nM.

For the compound `Cc1cccc(Nc2nc(-c3ccc(-c4ccncc4)cc3)cs2)n1`, the values for the EC50 in [12] (read-out: EC50) and in series [12] (read-out: pEC50 (converted)) were 87 nM and 87.1 nM, respectively.

As to `C1=CC2=NC(N/N=C/c3ccc4ccccc4n3)=C3CC=CN3C2C=C1` (stereo not drawn), in series [1], the result was inactive. In series [2], the viability at 120 h, 0.1 µM is 87.6%. Moreover, in series [3], the viability at 120 h, 1 µM came to 94.8%. Besides, the viability at 120 h, 10 µM in series [4] was determined as 90.9%. The figures for the Activity in series [5], in [6] and in [7] were 47%, 54% and 34%, respectively.

`COc1cc2c(cc1OC)-c1nc(Nc3ccc(C)cn3)sc1C2`: the EC50 in [12] (read-out: EC50) was 5590 nM; in series [12] (read-out: pEC50 (converted)) it was 5620 nM.

For `c1ccc2oc(-c3csc(Nc4ccc(-c5cnco5)cc4)n3)cc2c1`, the EC50 in series [12] (read-out: EC50) was 228 nM; in series [12] (read-out: pEC50 (converted)), 229 nM.

As for `Cc1cccc(Nc2nc(-c3ccc(-c4ccnc(N(C)C)c4)cc3)cs2)n1`, the EC50 in [12] (read-out: EC50) and in series [12] (read-out: pEC50 (converted)) was 123 nM in each case.

`Cc1ccnc(Nc2nc(-c3cc(-c4ccccc4)no3)cs2)c1`: the EC50 was 1270 nM in series [12] (read-out: EC50) and 1260 nM in [12] (read-out: pEC50 (converted)).

Values taken from ChEMBL document CHEMBL3994584, “Identification of novel fluorescent probes preventing PrPSc replication in prion diseases” (Eur J Med Chem, 2017).
